# Source: PubChem BioAssay
# XiGFP reactiv: X-chromosome reactivation activator. XiGFP mouse fibroblasts, % GFP-positive cells imaging, 3 d; cells co-treated with 5-aza-dC sensitizer; scaled so ellipticine positive control = 100%. activation, % at 7.58 µM. 0.055% of 360,000 active. AID 743238;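 active = mean normalized replicate activation at least 10% and every replicate at or above 10%; inconclusive = only one of the two criteria met; inactive = mean below 10% and not all replicates reach 10%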;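 also: 0% = median of on-plate neutral control wells and 100% = ellipticine 6 µM median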
#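 System: XiGFP fibroblasts, SV40-immortalized. Medium: DMEM plus 5-aza-dC sensitizer. Doses: single point. Timing: 3 d treatment, 15 min room-temperature fixation. Control set: ellipticine 6 µM.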
# S100A4 inh HTS: blocks human S100A4 binding to myosin IIA peptide; inhibition, % at 10.7 µM; S100A4/TAMRA-MyoIIA peptide fluorescence polarization; 0.14% of 360,000 active;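 active = mean inhibition of at least 70% across replicates, with every replicate also reaching that level; inconclusive = mean inhibition reaches 70% but some replicates fall short; inactive = mean inhibition below 70%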
# Target sequence (P26447 whole entry, looked up): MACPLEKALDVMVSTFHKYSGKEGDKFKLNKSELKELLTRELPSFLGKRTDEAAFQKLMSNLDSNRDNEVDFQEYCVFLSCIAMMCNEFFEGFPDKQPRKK
#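 assay system = human S100A4 monomer with TAMRA-labelled myosin IIA peptide | also added = labelled myosin peptide probe, 5 nM | incubation = 5 min between mix addition and reading | control set = DMSO and TFP controls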
# DENV2 CPE rescue: protects cells from dengue virus 2 cytopathic effect. 1.7% of 350,000 active. AID 651640. CPE inhibition, % at 9.99 µM. DENV2-infected cells, cytopathic effect rescue, plate reader; in the data active = CPE inhibition above about 20%, passing the limit was not always enough; inconclusive = no clear call, values can overlap the other calls; tested in BHK-21 cells;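 also: 0% = median of neutral control wells and 100% = median of positive control wells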
# E-selectin induc: induces E-selectin expression in human endothelial cells; P16581; HUVEC E-selectin immunofluorescence imaging; normalized: neutral wells 0, TNF-alpha wells 100; AID 686992; 0.37% of 260,000 active; activation, % at 7.58 µM;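 active = mean E-selectin-positive cell signal at least 10% of the positive control, reached in at least 60% of replicates, without over 20% cell loss; inconclusive = no rule given, readout overlaps actives, possibly toxicity-flagged; inactive = the rest, including those meeting only one limit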
#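 Test system – human umbilical vein endothelial cells (HUVEC), E-selectin induction · Input – 3,000 HUVEC seeded per well · Buffer or medium – EGM-2, gelatin · Compound dosing – single-point compound dose · Detection – immunofluorescence imaging · Measure – percent E-selectin-positive cells · Controls – TNF-alpha high, DMSO low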
# An asterisk follows results filed as active; ? = inconclusive; / = not tested or not shown; + = active, no number; ! = repeats disagree. A selection: hits, their analogues and other compounds. The true share with any hit is near 2%.
SMILES,XiGFP reactiv,S100A4 inh HTS,DENV2 CPE rescue,E-selectin induc
Cn1c(N)c(C(=O)COC(=O)CCc2ccccc2)c(=O)n(C)c1=O,0,-2,9,107*
CCOc1ccc(CC2c3cc(OCC)c(OCC)cc3CCN2C(=O)CN2CCN(C)CC2)cc1OCC (stereo not drawn),0,-2,-2,0
NC(=O)c1cc(C(=O)c2ccc(Cl)cc2Cl)c[nH]1,0,0,33*,0
O=C(Nc1cccc(Cl)c1)N1[C@@H]2CNC[C@H]1C2c1ccc(-c2ccccc2)cc1 (stereo partly drawn),0,-21,67*!,0
Cc1ccc(S(=O)(=O)Nc2ccccc2F)cc1C(=O)OC(C)C(=O)N1CCOCC1 (stereo not drawn),0,75*,1,/
Cc1cc(SC(C)C(=O)NCC(=O)Nc2ccc(F)c(F)c2F)nc2ccccc12 (stereo not drawn),0,1,2,/
CO[C@H]1CN(C)C(=O)c2ccc(NC(=O)c3ccccc3)cc2OC[C@H](C)N(C(=O)CN(C)C)C[C@@H]1C,0,/,/,/
O=c1[nH]nc(Br)c(=O)n1C(c1ccccc1)c1ccccc1,0,2,10,0
C[C@@H]1CN([C@H](C)CO)C(=O)c2cc(/C=C/c3ccccc3)cnc2O[C@H]1CN(C)C(=O)C1CCCCC1,-1,18,-5,0
CCC(=O)Nc1ccc2c(c1)C(=O)N(C)[C@H]1CC[C@@H](CC(=O)N3CCCCC3)O[C@@H]1CO2,0,7,12,0
CC(=O)Nc1ccc(-c2csc(NC(=O)CC(NC(C)=O)c3ccccc3)n2)cc1 (stereo not drawn),0,3,-4,0
O=C1CCc2cc(S(=O)(=O)N3CCCCC3)cc3c2N1CCC3,0,73*,-6,/
C[C@@H]1CN([C@H](C)CO)C(=O)Cc2cc(NC(=O)Nc3ccc4c(c3)OCO4)ccc2O[C@@H]1CN(C)Cc1ccc(Cl)c(Cl)c1,0,4,-3,-13
O[C@H]1CN(CC2CCCCC2)[C@@H](c2ccc(Cl)cc2)C[C@@H]1n1cc(C2CC2)nn1,1,0,45*,-3
C[C@@H]1CCCCO[C@H](CN(C)S(=O)(=O)c2cccs2)[C@@H](C)CN([C@@H](C)CO)C(=O)c2cc(NS(=O)(=O)c3ccc(Cl)cc3)ccc2O1,0,5,4,/
O=C(NCc1ccc2c(c1)CCO2)Nc1ccccc1,1,0,3,/
C[C@@H]1CN([C@H](C)CO)C(=O)c2cc(NC(=O)Nc3ccc(F)cc3)ccc2O[C@H]1CN(C)S(=O)(=O)c1cccs1,0,-5,2,39*
C[C@H]1CN([C@@H](C)CO)S(=O)(=O)c2ccc(C#CC3CCCC3)cc2O[C@H]1CN(C)C,1,-3,32*,-1
CCCNC(=O)c1cc2c(c(-c3cccc(-c4ccccc4F)c3)n1)[C@H](CCO)N(C(=O)CC1CC1)C2,0,-7,82*,0
Cc1ccn2cc(-c3ccc(NS(=O)(=O)c4ccccc4)cc3)nc2c1,0,-2,9,/
Cc1noc(C)c1NC(=O)N(C)C[C@H]1Oc2ncc(C#CC(C)C)cc2C(=O)N([C@@H](C)CO)C[C@H]1C,0,-6,53*,0
C[C@H]1CN([C@@H](C)CO)C(=O)c2cc(C#CCc3ccccc3)cnc2O[C@H]1CN(C)CC1CC1,-1,/,/,1
COc1ccc2c3c(n(C)c2c1)[C@H](CO)N(C(=O)C1CC1)CC31CCN(C(=O)c2ccncc2)CC1,0,1,32*,0
C[C@H]1CN([C@@H](C)CO)C(=O)c2cccc(NC(=O)C3CCCCC3)c2O[C@@H]1CN(C)C(=O)Nc1ccc2c(c1)OCO2,0,-6,58*,0
Cc1nc2ccc([N+](=O)[O-])cc2c(=O)n1Cc1cccc(Br)c1,0,4,-5,/
SMILES,XiGFP reactiv,S100A4 inh HTS,DENV2 CPE rescue,E-selectin induc
CCN1C(=O)C2(C(C#N)=C(N)Oc3n[nH]c(-c4ccccc4)c32)c2ccccc21 (stereo not drawn),/,0,/,/
CN(Cc1nnc(-c2ccc(F)cc2)o1)c1ccccc1,0,-8,14,/
C[C@@H]1CCCCO[C@@H](CN(C)C(=O)C2CCCCC2)[C@@H](C)CN([C@@H](C)CO)C(=O)c2cc(NC(=O)Nc3ccc(F)cc3)ccc2O1,0,1,21*,0
C[C@H]1[C@H](c2ccccc2)C[C@@H](C(=O)O)C1(C)C,0,1,40*,0
CCC(=O)N1[C@H](CN(C)C(C)=O)[C@H](c2ccc(-c3cccnc3)cc2)[C@@H]1CO,0,3,29*,0
COCC(=O)N1[C@@H](C#N)[C@H](c2ccc(-c3cccc(F)c3)cc2)[C@@H]1CO,0,116*,?,-1
CCOc1ccc(-c2cn(-c3cccc(SC)c3)c(=O)[nH]2)cc1,0,3,2,-1
COc1ccc(NC2CCCN(C(=O)c3csc(C(C)C)n3)C2)cc1 (stereo not drawn),0,-1,1,2
Cc1ccc(C)c(N2N=C(C(=O)N(CC(C)C)c3c(N)n(Cc4ccccc4)c(=O)[nH]c3=O)CCC2=O)c1,0,-10,-8,/
Cc1ccc(Cl)cc1NC(=S)Nn1cnnc1,2,-4,-6,-1
CCOc1ccc(NC(=O)Cc2ccccc2)c([N+](=O)[O-])c1,0,/,/,/
CC1(C)CC(NC(=O)COc2ccccc2Cl)CC(C)(C)N1,0,-16,33*,1
CC(C)c1ccc(NC(=O)/C(C#N)=C/c2ccncc2)cc1,0,-6,13,1
CCc1ccc(O)c(CNCCNCc2cc(CC)ccc2O)c1,0,-4,73*,0
O=C(NC1CCC1)[C@H]1[C@H](CO)[C@H]2Cn3c(cccc3=O)[C@@H]1N2CC1CCCC1,0,23,36*,0
C[C@@H]1CN([C@@H](C)CO)C(=O)Cc2cc(NC(=O)Nc3ccc(F)cc3)ccc2O[C@@H]1CN(C)S(=O)(=O)c1cn(C)cn1,0,/,/,73*
O=C(CNC(=O)N1CC(=O)Nc2ccccc21)Nc1ccc(Cl)cc1Cl,0,0,-10,0
C[C@@H]1CN([C@H](C)CO)C(=O)c2cccc(NC(=O)Nc3ccc(C(F)(F)F)cc3)c2O[C@@H]1CN(C)C(=O)Nc1ccccc1,0,4,43*,0
CC(C)(C)NC(=O)C(c1ccc(O)cc1)N(Cc1ccccc1)C(=O)CCC(=O)Nc1nccs1 (stereo not drawn),0,-7,-4,0
CN1CCN(C(=O)c2cc3c(c(-c4cccc(C5=CCCC5)c4)n2)[C@H](CCO)N([S@@](=O)C(C)(C)C)C3)CC1,0,-35,-2,0
C[C@@H]1CN([C@H](C)CO)C(=O)c2cc(NC(=O)CCCCCC(=O)Nc3ccccc3N)ccc2O[C@@H]1CN(C)C(=O)Nc1ccc2c(c1)OCO2,0,-5,6,100*
